Compound activity (PubChem)
14-3-3 Bad inh: disrupts binding of bovine 14-3-3 zeta to phospho-Bad peptide; 220,000 tested, 0.71% active; inhibition, % at 21.7 µM; AID 781; P63103; TR-FRET 14-3-3zeta/Dy647-pBad peptide displacement, 1 h;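 active = inhibition above about 70%, limit read from the data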;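 also: 0% = full 14-3-3 plus peptide FRET controls and 100% = background without 14-3-3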
Target sequence (P63103 whole entry, looked up): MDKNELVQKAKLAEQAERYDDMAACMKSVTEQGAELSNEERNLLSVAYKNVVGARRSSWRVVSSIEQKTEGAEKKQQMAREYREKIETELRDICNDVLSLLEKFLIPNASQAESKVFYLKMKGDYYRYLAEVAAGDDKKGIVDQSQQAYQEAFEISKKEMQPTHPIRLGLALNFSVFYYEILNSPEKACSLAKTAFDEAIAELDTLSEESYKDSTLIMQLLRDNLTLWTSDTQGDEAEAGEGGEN
p47phox inh: p47phox (human) inhibition; P14598; p47phox/p22phox peptide binding, fluorescence polarization, 2 h; inhibition, % at 24.7 µM; 220,000 tested, 0.53% active; AID 1274;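 also: 0% = p47phox with labelled peptide and 100% = labelled peptide alone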
RBBP9 inh: blocks human serine hydrolase RBBP9; inhibition, % at 7.94 µM; recombinant RBBP9, FP-Rh probe fluorescence polarization; 220,000 tested, 0.2% active; O75884;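 active = inhibition above the campaign mean of all tested compounds plus 3 SD, cut at about 14% in these data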;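 also: plate controls were DMSO wells with RBBP9 for no effect and wells lacking RBBP9 protein for full effect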
Target sequence (O75884 whole entry, looked up): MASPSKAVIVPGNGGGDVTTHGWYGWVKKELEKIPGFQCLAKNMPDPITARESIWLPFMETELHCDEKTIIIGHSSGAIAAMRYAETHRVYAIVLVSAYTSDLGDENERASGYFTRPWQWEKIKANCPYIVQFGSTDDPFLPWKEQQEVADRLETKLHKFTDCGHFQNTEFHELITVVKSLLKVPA
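System: RBBP9 protein / Quantity: 2.5 µM RBBP9 dispensing solution, before mixing / Also added: Serine-hydrolase probe FP-Rh, 375 nM pre-mixing / Dosing: 7.94 µM single dose, 0.794% DMSO / Timing: enzyme-compound preincubation 30 min, then probe labeling 45 min, 25 °C / Signal: FP readout at 525/598 nm / Controls: DMSO-treated enzyme wells and wells lacking RBBP9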
WT yeast gro inh: growth inhibition of WT yeast, mitochondrial fusion screen; mitochondrial fusion phenotypic screen, WT strain; inhibition, % at 10 µM; 190,000 tested, 2.1% active; AID 1362; in the data active = inhibition above about 58%; tested in S. cerevisiae
eIF4E-4G inh: blocks eIF4E binding to eIF4G | inhibition, % at 21.7 µM | AID 782 | TR-FRET eIF4E-eIF4GI(517-606) binding, 2 h | 220,000 tested, 0.37% active;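 also: 0% = full FRET control wells and 100% = background wells lacking eIF4GI fragment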
EBV gp42 block: EBV gp42 inhibition. inhibition, % (tested at 21.74 µM). 220,000 tested, 0.42% active. AID 1085. Fluorescence polarization binding assay, mP read-out; in the data active = inhibition above about 50%
An asterisk follows results filed as active; · = not tested or not shown; [ ] = another dose, or the depositor's remark. Most compounds without a hit are left out; they make up all but 3.7% or so of the library.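 The calls were made as follows, unless noted: active = inhibition above about 30% (limit read from the data); inactive = the rest.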

SMILES	14-3-3 Bad inh	p47phox inh	RBBP9 inh	WT yeast gro inh	eIF4E-4G inh	EBV gp42 block
COc1ccc(C2C=C(c3ccc(Br)s3)Nc3ncnn32)cc1OC (stereo not drawn)	1.8	-21.1	-2.5	-9.6	-7.1	91.4*
Cc1ccc2nc(Cl)nc(-c3ccccc3)c2c1	4.2	4.8	1.8	2.5	-1.2	-5.8
NC(=O)C1CCN(C(=O)COc2ccc(Nc3ccccc3)cc2)CC1	-2.4	-1.0	-3.6	·	96.4*	-7.7
O=c1ccc2cc3c4c(c2o1)CCCN4CCC3	8.4	-11.0	0.5	10.8	9.4	128.5*
COc1ccc(NS(=O)(=O)c2ccc(N3CCOCC3)c(NC(=O)c3cccc(F)c3)c2)cc1	11.9	50.5*	-10.0	-9.9	-5.0	-1.3
CCN(CC)CCNC(=O)c1ccc2c(c1NCCO)C(=O)c1ccccc1C2=O	-27.6	4.9	-5.4	·	-5.3	11.2
Cc1cc(NC(=O)c2coc(=O)c(Br)c2)ccc1C(C)C	-3.5	37.5*	-2.8	·	2.4	-4.0
Cc1cccc(N(CC(O)CON=C2c3ccccc3-c3ccccc32)S(C)(=O)=O)c1 (stereo not drawn)	-2.5	1.5	-5.0	62.9*	-2.5	6.3
O=C(Nc1nnc(C2CC2)o1)c1ccc(S(=O)(=O)N2CCc3ccccc3C2)cc1	-13.0	·	2.3	63.8*	1.5	-5.9
O=C1C2C3C=CC(C2C(=O)N1c1ccc(O)cc1)C1C2C(=O)N(c4ccc(O)cc4)C(=O)C2C31 (stereo not drawn)	-0.2	34.0*	6.9	·	-3.8	-11.2
CCN(CC)c1ccc(NC(=O)Cn2c(C(C)NC(=O)c3ccccc3)nc3ccccc32)cc1 (stereo not drawn)	59.6	38.5*	-1.4	-7.9	0.0	-12.2
Cc1cccc(OCC(=O)NNc2c3ccccc3nc3ccccc23)c1	6.3	-8.5	1.4	23.2	2.9	0.3
CCC(c1nnnn1CCOC)N1CCN(Cc2ccccc2OC)CC1 (stereo not drawn)	87.8*	-3.1	-5.7	-3.8	-1.6	-1.0
CCSC1=N/C(=C\C=C2/Oc3ccccc3N2CC)C(=O)S1	-0.9	-54.2	-2.7	·	-4.4	-195.6
O=C(O)CC(c1cccc([N+](=O)[O-])c1)N1Cc2ccccc2C1=O (stereo not drawn)	3.5	3.2	-4.4	-6.1	2.6	6.3
Cc1ccc2[nH]c3c(c2c1)CN(C(=O)CN1CCN(c2cccc(C)c2C)CC1)CC3	-13.0	-19.8	5.3	49.6	4.5	19.0
CSCC[C@@H](C(=O)O)N1Cc2ccccc2C1=O	81.5*	1.6	·	5.1	6.0	-4.5
Cc1ccc(C2C=NN(c3ccccc3)C2=O)cc1 (stereo not drawn)	-7.7	3.5	-6.5	-3.4	-3.1	-4.3
Cc1ccc(N=Nc2ccc(O)c(/C=N\NC(=O)c3ccc(N)cc3)c2)cc1C	85.0*[fluorescence artefact?]	-6.3	-4.6	1.9	-25.4	-7.3
CCN(CC)c1ccc(/C=C2\CCC(/C=C(\C#N)C(=O)Nc3ccccc3F)=C2N2CCOCC2)cc1	-1.6	119.8*	-12.2	34.6	1.4	-4.2
CC(C)(C)c1ccc(OCC(=O)NNC(=O)CCc2ccccc2)cc1	0.3	60.6*	2.6	16.2	-0.8	4.0
COc1ccc(-c2cc(C(=O)N3CCN(c4ncccn4)CC3)c3ccccc3n2)c(OC)c1	9.2	-5.2	-4.7	59.1*	15.1	-7.3
O=C(O)CCC(=O)Nc1ccc(C(=O)OCC(=O)c2ccc(Cl)cc2Cl)cc1	-3.2	-2.9	-4.3	7.2	-3.0	11.4
O=C(CO/N=C/c1ccccc1OC(F)F)N1CCc2ccccc21	83.9*[fluorescence artefact?]	-379.0	0.5	4.8	26.4	-8.8
Cc1ccc(NC(=O)C2CC(=O)N(CCc3ccccc3)C2)c(C)c1 (stereo not drawn)	-18.8	8.7	-0.4	5.7	-2.5	-5.6
Cc1ccc2c(CSc3nnc(C4CC4)n3N)cc(=O)oc2c1	5.1	-11.4	0.0	11.3	2.6	0.4
Cc1ccc(S(=O)(=O)N(C)c2ccc3sc(C)nc3c2)cc1	-7.6	-25.3	-5.4	-8.9	-2.3	-17.8
CC(C)OCCCN1C=C2C(=O)C(C)(OC(=O)CCc3ccccc3)C(=O)C=C2C=C1c1ccc(C#N)cc1 (stereo not drawn)	-6.9	-15.3	·	·	-0.5	4.0
Cn1cnc([N+](=O)[O-])c1Sc1nc2ccccc2[nH]1	2.1	-8.2	-7.7	·	6.3	0.7
